Data: ChEMBL document CHEMBL1759912, “Ionic liquid promoted synthesis, antibacterial and in vitro antiproliferative activity of novel α-aminophosphonate derivatives” (Bioorg Med Chem Lett, 2011)
Active and inactive are the calls of the source. The rule behind the calls is not given here.

Tests used:
Salmonella typhi = assay: Antibacterial activity against ampicillin-resistant Salmonella typhi NCIM 2501 assessed as bacterial growth inhibition zone at […] after 24 hrs by disc diffusion method; type: functional, organism-based; conditions: Salmonella enterica subsp. enterica serovar Typhi
Escherichia coli = assay: Antibacterial activity against ampicillin-resistant Escherichia coli NCIM 2645 assessed as bacterial growth inhibition zone after 24 hrs by disc diffusion method; type: functional, organism-based
In short: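 Strains activated in nutrient broth, 24 h at their optimum growth temperature. Nutrient agar plates seeded with 100 μl mid-log culture. Sterile 6 mm filter paper discs each loaded with 10 μl of compound solution (10 mg/ml in DMSO, filter-sterilised) and left to diffuse 20 min. Plates incubated 24 h at growth temperature. Controls: ampicillin disc (positive), 10 μl DMSO disc (negative). Zone ≥7 mm counted as susceptible.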

A549 [1] = assay: Induction of apoptosis in human A549 cells after 6 hrs; type: functional, cell-based
A549 [2] = assay: Antiproliferative activity against human A549 cells assessed as growth inhibition at 2 to 20 uM after 24 hrs; type: functional
A549 [3] = assay: Antiproliferative activity against human A549 cells; type: functional, cell-based
In short: (§1)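 A549 and SK-MEL2 cells (from NCCS Pune) grown in DMEM with 5–10% FBS, penicillin and 4 mM L-glutamine at 37 °C, 5% CO2. Plates were seeded 24 h ahead and washed with serum-free medium. Cells were exposed to 0, 2, 4, 8, 16 and 20 μM for […], then cell proliferation was estimated. Results are % cell growth, averaged from triplicate cultures run twice.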

SK-MEL-2 [4] = assay: Antiproliferative activity against human SK-MEL-2 cells; type: functional, cell-based; in short: as §1
SK-MEL-2 [5] = assay: Induction of apoptosis in human SK-MEL-2 cells after 6 hrs; type: functional, cell-based

| Structure (SMILES) | Activity (Salmonella typhi) | Activity (Escherichia coli) | Activity (A549 [1]) | growth inhibition (GI) (A549 [2]) [%] | IC50 (A549 [3]) [µM] | IC50 (SK-MEL-2 [4]) [µM] | Activity (SK-MEL-2 [5]) |
| --- | --- | --- | --- | --- | --- | --- | --- |
| CCOP(=O)(OCC)C(Nc1ccc(I)cc1[N+](=O)[O-])c1ccc(Cl)cc1 (configuration not stated) | Active | – | – | – | – | – | – |
| CCOP(=O)(OCC)C(Nc1ccc(Cl)cc1[N+](=O)[O-])c1ccc(OC)c(OC)c1 (configuration not stated) | Active | Active | – | – | – | – | – |
| CCOP(=O)(OCC)C(Nc1ccc(Cl)cc1[N+](=O)[O-])c1cccc(Cl)c1 (configuration not stated) | Active | Active | – | – | – | – | – |
| CCOP(=O)(OCC)C(Nc1ccc(Cl)cc1[N+](=O)[O-])c1c[nH]c2ccccc12 (configuration not stated) | Active | Active | Active | 80 | 11.5 | 8.43 | Active |
